# Like-named read-outs stand apart in the source and are kept apart here.
# What was measured:
# [1] = tested on: U266 MM cells; experiment: MTT cell viability assay; type: cell-based, human; details: read-out: IC50 cell viability, U266, 72 hours
# [2] = tested on: ARH-77 MM cells; experiment: MTT cell viability assay; type: cell-based, human; details: read-out: IC50 cell viability, ARH-77, 72 hours
# [3] = target: T1, STAT3 (Homo sapiens, UniProt P40763); experiment: STAT3 DNA binding activity in nuclear extracts; type: cell-based; details: 24 hours, U266 and ARH-77 MM cells
# T1 sequence (P40763 whole entry): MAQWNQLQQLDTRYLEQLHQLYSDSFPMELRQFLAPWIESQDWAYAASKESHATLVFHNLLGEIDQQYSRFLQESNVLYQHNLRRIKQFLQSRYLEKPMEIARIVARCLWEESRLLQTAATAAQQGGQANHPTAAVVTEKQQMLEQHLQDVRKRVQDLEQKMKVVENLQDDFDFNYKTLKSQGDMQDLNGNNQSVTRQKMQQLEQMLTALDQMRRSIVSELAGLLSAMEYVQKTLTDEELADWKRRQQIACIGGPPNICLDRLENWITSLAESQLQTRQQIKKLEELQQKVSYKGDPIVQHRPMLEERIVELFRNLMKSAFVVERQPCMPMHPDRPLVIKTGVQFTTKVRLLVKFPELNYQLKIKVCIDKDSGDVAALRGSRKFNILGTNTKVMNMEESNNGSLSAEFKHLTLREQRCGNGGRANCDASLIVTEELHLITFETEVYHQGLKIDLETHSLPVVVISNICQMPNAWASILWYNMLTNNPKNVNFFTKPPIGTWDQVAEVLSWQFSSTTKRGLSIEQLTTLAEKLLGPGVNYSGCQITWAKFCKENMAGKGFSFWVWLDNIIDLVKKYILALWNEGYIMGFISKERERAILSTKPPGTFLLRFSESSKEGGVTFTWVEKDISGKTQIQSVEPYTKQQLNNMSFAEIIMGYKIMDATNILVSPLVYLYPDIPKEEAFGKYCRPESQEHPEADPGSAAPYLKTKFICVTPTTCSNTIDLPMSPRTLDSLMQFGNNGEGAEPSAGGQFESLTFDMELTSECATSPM
# [4] = tested on: U266 MM cells; experiment: Annexin-V/PI flow cytometry apoptosis; type: cell-based, human; details: 24 hours
# Summary of the method: (§1)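 Cells were treated with test compound or DMSO for 24 h, harvested, washed in cold PBS and resuspended in 1× binding buffer at 1 × 10^6 cells/ml. Annexin V-FITC and PI were added for 15 min at RT in the dark. Analysis was by flow cytometry within 1 h. Results come from at least 3 independent experiments, compared with DMSO by Mann-Whitney test.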
# [5] = tested on: ARH-77 MM cells; experiment: Annexin-V/PI flow cytometry apoptosis; type: cell-based, human; details: 24 hours
# Summary of the method: as §1
# [6] = tested on: U266 cells; experiment: Synergy of LLL12 and lenalidomide, combinational index; type: cell-based, human; details: LLL12 combined with lenalidomide, U266, all combinations; CI < 1 = synergism
# [7] = tested on: ARH-77 MM tumor cells; experiment: Mouse xenograft model; type: in vivo, NOD/SCID mice; details: 5 mg/kg daily intraperitoneal, vs DMSO
# [8] = target: T1, STAT3; experiment: Western blot, constitutive STAT3 phosphorylation; type: cell-based
# Summary of the method: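 U266 and ARH-77 cells were treated with test compound or DMSO for 24 h. Primary CD138+ patient cells were isolated by positive magnetic selection (n=3 patients). Cells were lysed in cold RIPA buffer with protease inhibitors, run on SDS-PAGE and transferred to PVDF. Blots were probed for p-STAT3 (Tyr705) and total STAT3 and developed by chemiluminescence, with GAPDH as loading control.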
# [9] = target: T1, STAT3; experiment: Western blot, IL-6 and IFN-α induced STAT3 phosphorylation; type: cell-based; details: MM.1S, 2 hours pre-treatment, 30 minutes stimulation
# [10] = target: STAT1 (Homo sapiens, UniProt P42224); experiment: Western blot, cytokine-induced STAT1 phosphorylation; type: cell-based; details: MM.1S, IFN-α stimulated, 2 hours pre-treatment
# Summary of the method: (§2)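 MM.1S cells were serum-starved for 24 h, then pre-treated for 2 h with test compound (2.5–10 μM), a reference STAT3 inhibitor (2.5–20 μM) or DMSO. IFN-α (25ng/ml) was added for 30 min in the presence or absence of test compound. Western blots of RIPA lysates were probed for p-STAT1 (Tyr701) or p-STAT2 (Tyr690).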
# [11] = target: STAT2 (Homo sapiens, UniProt P52630); experiment: Western blot, cytokine-induced STAT2 phosphorylation; type: cell-based; details: MM.1S, IFN-α stimulated, 2 hours pre-treatment
# Summary of the method: as §2
# [12] = target: STAT4 (Homo sapiens, UniProt Q14765); experiment: Western blot, IL-4 induced STAT4 phosphorylation; type: cell-based; details: IM-9 human MM cells
# Summary of the method: (§3)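 IM-9 cells were serum-starved for 24 h, then left untreated or pre-treated for 2 h with test compound (2.5–10 μM), a reference STAT3 inhibitor (2.5–20 μM) or DMSO. IL-4 (25ng/ml) was added, and cells were harvested 30 min later. Blots of RIPA lysates were probed for p-STAT4 (Tyr693) or p-STAT6 (Tyr641).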
# [13] = target: STAT6 (Homo sapiens, UniProt P42226); experiment: Western blot, IL-4 induced STAT6 phosphorylation; type: cell-based; details: IM-9 human MM cells
# STAT6, sequence (P42226 whole entry): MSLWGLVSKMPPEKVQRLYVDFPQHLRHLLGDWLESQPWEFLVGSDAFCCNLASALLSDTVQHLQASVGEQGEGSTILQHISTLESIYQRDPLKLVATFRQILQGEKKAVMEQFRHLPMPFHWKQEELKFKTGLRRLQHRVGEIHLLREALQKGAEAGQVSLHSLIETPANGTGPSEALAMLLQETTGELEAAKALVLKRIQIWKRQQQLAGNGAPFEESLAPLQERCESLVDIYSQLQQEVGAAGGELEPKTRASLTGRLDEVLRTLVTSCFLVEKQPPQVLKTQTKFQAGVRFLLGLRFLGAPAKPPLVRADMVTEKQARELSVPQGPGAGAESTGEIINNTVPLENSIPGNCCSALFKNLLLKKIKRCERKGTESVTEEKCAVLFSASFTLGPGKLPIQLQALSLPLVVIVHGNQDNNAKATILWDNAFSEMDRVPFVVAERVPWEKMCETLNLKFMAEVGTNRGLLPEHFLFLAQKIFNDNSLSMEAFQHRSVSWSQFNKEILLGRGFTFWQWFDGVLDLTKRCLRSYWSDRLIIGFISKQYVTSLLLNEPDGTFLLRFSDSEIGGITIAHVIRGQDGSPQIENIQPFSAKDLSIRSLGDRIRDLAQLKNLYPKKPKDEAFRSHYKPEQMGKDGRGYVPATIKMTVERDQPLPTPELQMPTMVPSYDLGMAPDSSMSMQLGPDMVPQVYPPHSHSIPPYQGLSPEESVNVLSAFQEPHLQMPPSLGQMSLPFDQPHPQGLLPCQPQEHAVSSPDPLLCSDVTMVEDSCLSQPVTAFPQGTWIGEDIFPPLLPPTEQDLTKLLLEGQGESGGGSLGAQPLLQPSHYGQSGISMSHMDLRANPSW
# Summary of the method: as §3
# [14] = tested on: mTOR; experiment: Western blot, mTOR phosphorylation; type: cell-based, human; details: U266 and ARH-77 MM cells
# Summary of the method: (§4)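 MM cells were treated with test compound (2.5, 5 or 10μM) or DMSO for 24 h, then lysed in cold RIPA buffer with protease inhibitors. Lysates were run on SDS-PAGE, transferred to PVDF and probed with antibodies to p-ERK1/2 (Thr202/Tyr204), p-Src (Tyr416), p-mTOR (Ser2448), or cleaved caspase-3 and cleaved PARP. Detection was by enhanced chemiluminescence, with GAPDH as loading control.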
# [15] = tested on: Src; experiment: Western blot, Src phosphorylation; type: cell-based, human; details: U266 and ARH-77 MM cells
# Summary of the method: as §4
# [16] = tested on: ERK(1/2); experiment: Western blot, ERK; type: cell-based, human
# Summary of the method: as §4
# [17] = tested on: RPMI-8226; experiment: Western blot, cleaved caspase-3 and PARP; type: cell-based, human; details: IL-6 independent RPMI-8226, P-STAT3 too low to be detected
# Summary of the method: as §4
# [18] = tested on: MM1.S MM cells; experiment: MTT viability of MM1.S cells; type: cell-based, human
# [19] = target: T1, STAT3; experiment: STAT3 nuclear localization, immunofluorescence staining; type: cell-based; details: U266 cells
# [20] = tested on: STAT3 downstream target genes; experiment: RT-PCR of STAT3 downstream target genes; type: cell-based, human; details: U266 and ARH-77, 24-h
# [21] = target: BMX (Homo sapiens, UniProt P51813); details: read-out: IC50 kinase activity, BMX; 10 concentrations, 100 μM highest
# [22] = target: Fgr (Homo sapiens, UniProt P09769); details: read-out: IC50 kinase activity, Fgr; 10 concentrations, 100 μM highest
# [23] = target: LcK (Homo sapiens, UniProt P06239); details: read-out: IC50 kinase activity, LcK; 10 concentrations, 100 μM highest
# LcK, sequence (P06239 whole entry): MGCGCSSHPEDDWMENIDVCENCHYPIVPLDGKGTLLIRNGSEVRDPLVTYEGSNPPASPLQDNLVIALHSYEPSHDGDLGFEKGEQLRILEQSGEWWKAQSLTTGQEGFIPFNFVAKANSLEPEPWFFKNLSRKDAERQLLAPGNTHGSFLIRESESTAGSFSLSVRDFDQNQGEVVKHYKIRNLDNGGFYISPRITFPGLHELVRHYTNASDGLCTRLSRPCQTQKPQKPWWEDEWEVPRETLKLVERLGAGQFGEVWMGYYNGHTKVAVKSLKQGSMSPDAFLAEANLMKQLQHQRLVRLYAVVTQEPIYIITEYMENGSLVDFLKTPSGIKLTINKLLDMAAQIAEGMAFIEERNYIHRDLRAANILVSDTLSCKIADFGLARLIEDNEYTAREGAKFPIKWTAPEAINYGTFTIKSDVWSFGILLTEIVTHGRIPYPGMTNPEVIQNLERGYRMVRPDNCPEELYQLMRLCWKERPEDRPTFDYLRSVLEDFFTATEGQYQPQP
# [24] = target: BRK (Homo sapiens, UniProt Q13882); details: read-out: IC50 kinase activity, BRK; 10 concentrations, 100 μM highest
# [25] = target: Fyn (Homo sapiens, UniProt P06241); details: read-out: IC50 kinase activity, Fyn; 10 concentrations, 100 μM highest
# [26] = target: Lyn (Homo sapiens, UniProt P07948); details: read-out: IC50 kinase activity, Lyn; 10 concentrations, 100 μM highest
# [27] = target: CSK (Homo sapiens, UniProt P41240); details: read-out: IC50 kinase activity, CSK; 10 concentrations, 100 μM highest
# [28] = target: JAK3 (Homo sapiens, UniProt P52333); details: read-out: IC50 kinase activity, JAK3; 10 concentrations, 100 μM highest
# JAK3, sequence (P52333 whole entry): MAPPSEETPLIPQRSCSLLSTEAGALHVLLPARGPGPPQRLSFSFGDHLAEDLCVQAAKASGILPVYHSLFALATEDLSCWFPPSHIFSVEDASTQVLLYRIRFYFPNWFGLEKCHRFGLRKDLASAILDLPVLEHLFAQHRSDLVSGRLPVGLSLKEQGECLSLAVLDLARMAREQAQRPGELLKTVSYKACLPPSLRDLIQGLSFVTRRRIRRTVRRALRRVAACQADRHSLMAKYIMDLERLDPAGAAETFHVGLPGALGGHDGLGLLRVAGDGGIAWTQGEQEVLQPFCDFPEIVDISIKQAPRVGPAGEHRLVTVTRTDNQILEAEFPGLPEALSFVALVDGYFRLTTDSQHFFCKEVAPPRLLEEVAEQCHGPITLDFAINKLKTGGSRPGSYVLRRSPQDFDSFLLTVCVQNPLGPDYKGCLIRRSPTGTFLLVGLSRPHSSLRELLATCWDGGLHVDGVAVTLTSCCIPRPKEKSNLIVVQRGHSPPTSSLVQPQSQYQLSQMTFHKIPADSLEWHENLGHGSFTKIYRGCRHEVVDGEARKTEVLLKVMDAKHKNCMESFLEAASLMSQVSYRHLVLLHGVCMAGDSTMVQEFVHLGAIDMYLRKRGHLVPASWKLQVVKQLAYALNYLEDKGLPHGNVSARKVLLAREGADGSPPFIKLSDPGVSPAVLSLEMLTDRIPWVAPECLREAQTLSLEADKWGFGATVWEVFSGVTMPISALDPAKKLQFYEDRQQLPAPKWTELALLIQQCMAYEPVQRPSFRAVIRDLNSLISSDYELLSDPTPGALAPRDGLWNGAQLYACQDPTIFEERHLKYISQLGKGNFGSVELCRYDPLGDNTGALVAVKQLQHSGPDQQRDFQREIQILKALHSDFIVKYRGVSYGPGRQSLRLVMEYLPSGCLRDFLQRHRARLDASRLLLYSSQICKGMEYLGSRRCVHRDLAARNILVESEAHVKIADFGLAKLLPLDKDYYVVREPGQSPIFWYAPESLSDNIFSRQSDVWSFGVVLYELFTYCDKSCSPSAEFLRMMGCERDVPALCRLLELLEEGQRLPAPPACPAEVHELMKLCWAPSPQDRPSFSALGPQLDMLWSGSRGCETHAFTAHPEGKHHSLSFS
# [29] = target: ZAP-70 (Homo sapiens, UniProt P43403); details: read-out: IC50 kinase activity, ZAP-70; 10 concentrations, 100 μM highest
# [30] = target: AKT2 (Homo sapiens, UniProt P31751); details: read-out: IC50 kinase activity, AKT2; 10 concentrations, 100 μM highest
# [31] = target: IKKb (Homo sapiens, UniProt O14920); details: read-out: IC50 kinase activity, IKKb; 10 concentrations, 100 μM highest
# [32] = target: PAK2 (Homo sapiens, UniProt Q13177); details: read-out: IC50 kinase activity, PAK2; 10 concentrations, 100 μM highest
# [33] = target: CDK1/CyclinB (Homo sapiens, UniProt P06493); details: read-out: IC50 kinase activity, CDK1/CyclinB; 10 concentrations, 100 μM highest
# [34] = target: JNK1 (Homo sapiens, UniProt P45983); details: read-out: IC50 kinase activity, JNK1; 10 concentrations, 100 μM highest
# JNK1, sequence (P45983 whole entry): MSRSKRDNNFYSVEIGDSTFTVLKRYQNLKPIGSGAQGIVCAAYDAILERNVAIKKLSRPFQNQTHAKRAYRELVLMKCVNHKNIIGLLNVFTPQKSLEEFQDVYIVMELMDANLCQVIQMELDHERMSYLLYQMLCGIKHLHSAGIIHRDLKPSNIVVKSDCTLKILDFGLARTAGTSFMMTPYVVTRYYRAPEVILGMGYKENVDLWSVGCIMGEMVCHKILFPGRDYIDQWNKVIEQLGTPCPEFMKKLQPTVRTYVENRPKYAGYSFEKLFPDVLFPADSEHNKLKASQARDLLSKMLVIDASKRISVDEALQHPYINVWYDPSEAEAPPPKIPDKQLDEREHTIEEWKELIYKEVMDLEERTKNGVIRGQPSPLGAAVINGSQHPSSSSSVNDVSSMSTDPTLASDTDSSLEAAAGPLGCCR
# [35] = target: PDGFR-a (Homo sapiens, UniProt P16234); details: read-out: IC50 kinase activity, PDGFR-a; 10 concentrations, 100 μM highest
# PDGFR-a, sequence (P16234 24-1089): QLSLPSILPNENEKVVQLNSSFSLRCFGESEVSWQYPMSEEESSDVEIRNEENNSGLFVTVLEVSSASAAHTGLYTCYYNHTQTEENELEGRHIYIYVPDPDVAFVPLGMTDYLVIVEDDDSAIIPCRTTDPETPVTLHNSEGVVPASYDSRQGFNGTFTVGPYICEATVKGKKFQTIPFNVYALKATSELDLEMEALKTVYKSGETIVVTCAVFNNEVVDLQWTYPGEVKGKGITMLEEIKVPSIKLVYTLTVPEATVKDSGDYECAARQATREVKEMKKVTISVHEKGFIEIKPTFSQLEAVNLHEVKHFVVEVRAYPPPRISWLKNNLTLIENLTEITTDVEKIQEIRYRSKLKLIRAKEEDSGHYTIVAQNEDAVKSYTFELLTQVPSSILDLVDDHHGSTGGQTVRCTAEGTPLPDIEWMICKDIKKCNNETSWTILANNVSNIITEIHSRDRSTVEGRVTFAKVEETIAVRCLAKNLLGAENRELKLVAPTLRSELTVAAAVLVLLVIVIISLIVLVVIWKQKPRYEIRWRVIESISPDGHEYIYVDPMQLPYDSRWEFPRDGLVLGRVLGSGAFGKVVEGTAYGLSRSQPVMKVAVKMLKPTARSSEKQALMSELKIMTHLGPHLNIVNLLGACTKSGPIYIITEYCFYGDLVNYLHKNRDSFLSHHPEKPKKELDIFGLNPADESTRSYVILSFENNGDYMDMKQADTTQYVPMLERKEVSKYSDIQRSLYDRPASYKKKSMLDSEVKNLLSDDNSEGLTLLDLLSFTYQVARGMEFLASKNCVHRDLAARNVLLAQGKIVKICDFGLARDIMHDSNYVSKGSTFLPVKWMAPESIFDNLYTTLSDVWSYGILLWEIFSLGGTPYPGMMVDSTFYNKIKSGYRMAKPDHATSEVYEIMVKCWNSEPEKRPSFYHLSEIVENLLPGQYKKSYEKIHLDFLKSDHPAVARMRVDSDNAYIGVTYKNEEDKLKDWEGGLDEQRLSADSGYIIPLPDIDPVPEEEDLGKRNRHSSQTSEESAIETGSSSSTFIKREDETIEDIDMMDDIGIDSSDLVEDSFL
# [36] = target: FAK (Homo sapiens, UniProt Q05397); details: read-out: IC50 kinase activity, FAK; 10 concentrations, 100 μM highest
# [37] = target: JNK2 (Homo sapiens, UniProt P45984); details: read-out: IC50 kinase activity, JNK2; 10 concentrations, 100 μM highest
# [38] = target: PKC-a (Homo sapiens, UniProt P17252); details: read-out: IC50 kinase activity, PKC-a; 10 concentrations, 100 μM highest
# [39] = target: FGFR2 (Homo sapiens, UniProt P21802); details: read-out: IC50 kinase activity, FGFR2; 10 concentrations, 100 μM highest
# [40] = target: PAK1 (Homo sapiens, UniProt Q13153); details: read-out: IC50 kinase activity, PAK1; 10 concentrations, 100 μM highest
# [41] = target: PKC-d (Homo sapiens, UniProt Q05655); details: read-out: IC50 kinase activity, PKC-d; 10 concentrations, 100 μM highest
# [42] = tested on: twenty one purified human protein kinases
# [43] = 5 mg/kg daily intraperitoneal, vs vehicle-treated mice
# [44] = tested on: normal human peripheral blood lymphocytes
# [45] = tested on: normal human marrow [CD138(−)] cells; details: 10μM, 24h, MTS
structure (smiles),measurement,setting,value
NS(=O)(=O)c1cccc2c1C(=O)c1cccc(O)c1C2=O [LLL12],IC50,[1],0.49 µM
same,IC50,[2],1.96 µM
same,reduction of STAT3 DNA binding activity,[3]; 2.5μM,30–33%
same,reduction of STAT3 DNA binding activity,[3]; 5μM,58–69%
same,Apoptosis (Annexin V/PI),"[4]; U266, 2.5μM",38.2%
same,Apoptosis (Annexin V/PI),"[4]; U266, 5μM",53.3%
same,Apoptosis (Annexin V/PI),"[5]; ARH-77, 2.5μM",70.8%
same,Apoptosis (Annexin V/PI),"[5]; ARH-77, 5μM",73.5%
same,Combinational Index (CI),[6],less than 1
same,STAT3 phosphorylation in tumors,[7]; Western blot,inhibited STAT3 phosphorylation
same,tumor volume,[7]; p < 0.05,significantly suppressed
same,tumor weight,[7]; p < 0.05,significantly suppressed
same,STAT3 phosphorylation at Tyr 705,"[8]; U266 and ARH-77, 2.5μM or 5μM, 24 hours",inhibited STAT3 phosphorylation
same,STAT3 phosphorylation,[8]; primary human MM cells from three patients,inhibited STAT3 phosphorylation
same,IL-6 and IFN-α induced STAT3 phosphorylation,[9],prevented phosphorylation of STAT3
same,STAT1 phosphorylation,[10],but not STAT1 or STAT2
same,STAT2 phosphorylation,[11],but not STAT1 or STAT2
same,STAT4 phosphorylation by IL-4,[12],did not prevent phosphorylation
same,STAT6 phosphorylation by IL-4,[13],did not prevent phosphorylation
same,phosphorylation of mTOR,[14],not reduced significantly
same,phosphorylation of Src,[15],not reduced significantly
same,phosphorylation of ERK(1/2),"[16]; ARH-77 MM cells, 5μM",slightly reduced
same,phosphorylation of ERK(1/2),[16]; U266 MM cells,even increased
same,cleaved caspase-3 and cleaved PARP,[17],did not induce
same,IL-6 increased cell proliferation/viability,"[18]; IL-6 for 48 hours, MTT",blocked
same,STAT3 nuclear localization,[19],most STAT3 was retained in cytoplasm and absent in nuclei
same,"transcription of cyclin D1, survivin, Bcl-2, Bcl-XL, DNMT1",[20],inhibition of the transcription of all five
same,IC50,[21],> 100 µM
same,IC50,[22],57.2 µM
same,IC50,[23],> 100 µM
same,IC50,[24],> 100 µM
same,IC50,[25],> 100 µM
same,IC50,[26],> 100 µM
same,IC50,[27],73.9 µM
same,IC50,[28],89.7 µM
same,IC50,[29],> 100 µM
same,IC50,[30],91.8 µM
same,IC50,[31],> 100 µM
same,IC50,[32],> 100 µM
same,IC50,[33],> 100 µM
same,IC50,[34],> 100 µM
same,IC50,[35],> 100 µM
same,IC50,[36],> 100 µM
same,IC50,[37],> 100 µM
same,IC50,[38],> 100 µM
same,IC50,[39],> 100 µM
same,IC50,[40],> 100 µM
same,IC50,[41],> 100 µM
same,IC50,"[42]; read-out: IC50, kinases which contain an SH2 domain, BMX, BRK, CSK, Fgr, Fyn, JAK3, LcK, Lyn, ZAP-70, 57.19 μM to > 100 μM",≥ 57.2 µM
same,IC50,"[42]; read-out: IC50, other protein kinases, AKT2, CDK1/cyclin B, FAK, FGFR2, IKKβ, JNK1, JNK2, PAK1, PAK2, PDGFR-α, PKC-α, PKC-δ, 91.76 μM to > 100 μM",≥ 91.8 µM
same,bodyweights of treated mice,[43],not reduced
same,effect on normal cells,[44],little effects
same,effect on normal cells,[45],little effects
"O=[N+]([O-])c1ccc2c(c1)S(=O)(=O)C=C2 [Stattic, reference compound]",IL-6 and IFN-α induced STAT3 phosphorylation,[9],much less potent than LLL12
"Nc1cccc2c1CN(C1CCC(=O)NC1=O)C2=O (stereo not shown) [lenalidomide, Lenalidomide, reference compound]",cell viability,[18]; lenalidomide alone,dose-dependent reduction of cell viability

# From article PMC3228889 (International Journal of Cancer. Journal International du …, 2011)
